From ChEMBL document CHEMBL1154414, “In vitro and in vivo activities of T-705 against arenavirus and bunyavirus infections” (Antimicrob Agents Chemother, 2007)
Calls of active or inactive are those of the source. The rule behind the calls is not given here.

How the values were obtained:
Punta Toro virus [1] = assay: Antiviral activity against Punta Toro virus Adames infected Syrian golden hamster assessed as animals with detectable virus level in liver at 60 mg/kg, po twice daily administered 4 hrs before viral challenge measured on day 4 of viral infection; format: functional
Punta Toro virus [2] = assay: Antiviral activity against Punta Toro virus Adames infected Syrian golden hamster assessed as animals with detectable virus level in liver at 15 mg/kg, po twice daily administered 4 hrs before viral challenge measured on day 4 of viral infection; format: functional
Punta Toro virus [3] = assay: Antiviral activity against Punta Toro virus Adames infected Syrian golden hamster assessed as mean viral titer per 0.1 mL of serum at 60 mg/kg, po twice daily administered 4 hrs before viral challenge measured on day 4 of viral infection; format: functional
Punta Toro virus [4] = assay: Antiviral activity against 500 PFU Punta Toro virus Adames infected C57BL/6 mouse assessed as animals with detectable virus level in serum at 10 mg/kg, po twice daily administered 24 hrs post viral challenge measured on day 3 of viral infection; format: functional
Outline: (§1)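 T-705 was suspended in 0.4% carboxymethylcellulose and given by oral gavage twice daily. Mice were infected subcutaneously with PTV. Five mice per group (10 placebo) were sacrificed on day 3 or 4. Liver homogenate or serum was serially diluted onto triplicate LLC-MK2 monolayers, and CPE was read at 6–8 days. The detection limit was 2.8 log10 CCID50 per 0.1 g liver or 0.1 ml serum.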

Punta Toro virus [5] = assay: Antiviral activity against 50 PFU Punta Toro virus Adames infected C57BL/6 mouse assessed as survival at 10 mg/kg, po twice daily for 5 days administered 24 hrs post viral challenge; format: functional, organism-based; parameters: dose 10 mg/kg
Outline: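 Groups of 15 mice (25–30 placebo) were inoculated subcutaneously with PTV. Drug in 0.4% carboxymethylcellulose was given by oral gavage twice daily.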

Punta Toro virus [6] = assay: Antiviral activity against Punta Toro virus Adames infected Syrian golden hamster assessed as survival at 60 mg/kg, po twice daily for 6 days administered 4 hrs before viral challenge; format: functional
Punta Toro virus [7] = assay: Antiviral activity against Punta Toro virus Adames infected Syrian golden hamster assessed as mean day of death at 60 mg/kg, po twice daily for 6 days administered 4 hrs before viral challenge; format: functional
Punta Toro virus [8] = assay: Antiviral activity against 500 PFU Punta Toro virus Adames infected C57BL/6 mouse assessed as mean viral titer per 0.1 g of liver at 50 mg/kg, po administered 4 hrs before viral challenge measured on day 4 of viral infection; format: functional
Outline: (§2)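 Mice were infected subcutaneously with PTV and dosed by oral gavage twice daily; 5 per group (10 placebo) were killed on day 3 or 4. Liver homogenate or serum was serially diluted onto triplicate LLC-MK2 monolayers, and CPE was read 6–8 days later. 50% endpoints gave log10 CCID50 per 0.1 g liver or 0.1 ml serum. Detection range was 2.8–9.5; undetectable samples were assigned <2.8.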

Punta Toro virus [9] = assay: Antiviral activity against 500 PFU Punta Toro virus Adames infected C57BL/6 mouse assessed as mean viral titer per 0.1 g of liver at 75 mg/kg, po administered 4 hrs before viral challenge measured on day 4 of viral infection; format: functional; outline: as §2
Punta Toro virus [10] = assay: Antiviral activity against 500 PFU Punta Toro virus Adames infected C57BL/6 mouse assessed as animals with detectable virus level in liver at 100 mg/kg, po twice daily administered 4 hrs before viral challenge measured on day 4 of viral infection; format: functional; outline: as §1
Pichinde virus [11] = assay: Antiviral activity against Pichinde virus An 4763 infected Syrian golden hamster assessed as survival at 60 mg/kg, po twice daily for 7 days administered 4 hrs before viral-challenge; format: functional
Pichinde virus [12] = assay: Antiviral activity against Pichinde virus An 4763 infected Syrian golden hamster assessed as […] survival administered po twice daily for 7 days administered 4 hrs before viral-challenge; format: functional, organism-based
Punta Toro virus [13] = assay: Antiviral activity against 500 PFU Punta Toro virus Adames infected C57BL/6 mouse assessed as animals with detectable virus level in serum at 25 mg/kg, po twice daily administered 4 hrs before viral challenge measured on day 4 of viral infection; format: functional; outline: as §1
Punta Toro virus [14] = assay: Antiviral activity against 500 PFU Punta Toro virus Adames infected C57BL/6 mouse assessed as mean serum ALT levels at 100 mg/kg, po twice daily administered 4 hrs before viral challenge measured on day 4 of viral infection; format: functional
Outline: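 Subcutaneous PTV infection was followed by oral gavage twice daily with drug suspended in 0.4% CMC. Serum was collected from 5 sacrificed mice per group (10 placebo) on day 3 or 4. ALT activity was measured by kinetic assay, and sham-infected mice set the baselines.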

Punta Toro virus [15] = assay: Antiviral activity against 5000 PFU Punta Toro virus Adames infected C57BL/6 mouse assessed as survival at 30 mg/kg, po twice daily for 5 days 24 hrs post viral challenge; format: functional
Outline: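 PTV was inoculated subcutaneously into mice in groups of 15 (25–30 placebo). Dosing was by oral gavage twice daily for 5–7 days, with T-705 suspended in 0.4% CMC and ribavirin in saline. Remaining animals were observed 21–28 days for survival and day of death. Test doses had first been checked for tolerance in uninfected animals.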

Punta Toro virus [16] = assay: Antiviral activity against 500 PFU Punta Toro virus Adames infected C57BL/6 mouse assessed as mean viral titer per 0.1 g of liver at 5 mg/kg, po twice daily administered 4 hrs before viral challenge measured on day 3 of viral infection; format: functional; outline: as §2
Punta Toro virus [17] = assay: Antiviral activity against 500 PFU Punta Toro virus Adames infected C57BL/6 mouse assessed as animals with detectable virus level in liver at 30 mg/kg, po twice daily administered 4 hrs before viral challenge measured on day 3 of viral infection; format: functional; outline: as §1
Punta Toro virus [18] = assay: Antiviral activity against 500 PFU Punta Toro virus Adames infected C57BL/6 mouse assessed as mean viral titer per 0.1 mL of serum at 30 mg/kg, po twice daily administered 4 hrs before viral challenge measured on day 3 of viral infection; format: functional; outline: as §2
Pichinde virus [19] = assay: Antiviral activity against Pichinde virus An 4763 infected Syrian golden hamster assessed as inhibition of liver damage at 50 mg/kg, po twice daily for 7 days administered 72 hrs post viral-challenge measured on day 7 of viral infection; format: functional, organism-based; parameters: dose 50 mg/kg

`NC(=O)c1nc(F)cnc1O` [FAVIPIRAVIR] gave an Activity (Punta Toro virus [1]) of 20%, an Activity (Punta Toro virus [2]) of 100% and a log10CCID50 (Punta Toro virus [3]) of under 3.8. For the same molecule, the Activity (Punta Toro virus [4]) was 100%, the Activity (Punta Toro virus [5]) was “inactive” and the survival at 60 mg/kg (Punta Toro virus [6]) was 90%. For the same molecule, the Activity (Punta Toro virus [7]) was 6 days, the log10CCID50 (Punta Toro virus [8]) was under 2.8 and the log10CCID50 (Punta Toro virus [9]) was under 2.8. The Activity (Punta Toro virus [10]) was 0%, the Activity (Pichinde virus [11]) was 90% and the Activity (Pichinde virus [12]) was “Dose-dependent effect”. For the same molecule, the Activity (Punta Toro virus [13]) was 20%, the Activity (Punta Toro virus [14]) was 33 IU/L and the Activity (Punta Toro virus [15]) was 90%. It also gave a log10CCID50 (Punta Toro virus [16]) of under 2.8, an Activity (Punta Toro virus [17]) of 0% and a log10CCID50 (Punta Toro virus [18]) of under 5.2.
For `NC(=O)c1ncn([C@@H]2O[C@H](CO)[C@@H](O)[C@H]2O)n1` [RIBAVIRIN], the Activity (Pichinde virus [19]) was “Active”.
